Laboratory results from ChEMBL document CHEMBL3124843, “Synthesis, cytostatic, antimicrobial, and anti-HCV activity of 6-substituted 7-(het)aryl-7-deazapurine ribonucleosides” (J Med Chem, 2014).
Active and inactive are the calls of the source. The rule behind the calls is not given here.

Legend:
[1] = tested on: Staphylococcus haemolyticus; assay: Antibacterial activity against methicillin-resistant Staphylococcus haemolyticus A/16568 after 24 hrs; type: functional, organism-based
HL-60 = assay: Antiproliferative activity against human HL60 cells after 72 hrs by XTT assay; type: functional, cell-based; settings: HL-60, 72 h
Summary of the method: (§1)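 Antiproliferative test on HL-60 promyelocytic leukemia and HeLa S3 cervical carcinoma cells growing in liquid suspension.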

HCT-116 [2] = assay: Cytostatic activity against p53-deficient human HCT116 cells after 72 hrs by MTT assay; type: functional, cell-based; settings: HCT-116, 72 h
Summary of the method: (§2)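 IC50 is the concentration that cuts cell growth by 50%, read by quantitative metabolic MTT staining after a 3-day treatment. The resistant sublines were made by raising the concentration of the cytotoxic drug step by step. CEM-DNR-bulk (daunorubicin-selected) stably overexpresses mrp-1. K562-TAX (paclitaxel-selected) expresses only mdr-1. HCT116p53−/− carries null p53 alleles. BJ and MRC-5 are nonmalignant fibroblasts.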

[3] = Cytotoxicity against human HuH7 cells infected with Hepatitis C virus subtype 1b; type: cell-based, Huh-7
[4] = Antiproliferative activity against human HeLaS3 cells after 72 hrs by XTT assay; type: functional, cell-based; settings: HeLa S3, 72 h; summary of the method: as §1
K562 [5] = assay: Cytostatic activity against paclitaxel-resistant human K562 cells after 72 hrs by MTT assay; type: functional, cell-based; settings: K562, 72 h; summary of the method: as §2
HepG2 = assay: Antiproliferative activity against human HepG2 cells after 72 hrs by XTT assay; type: functional, cell-based; settings: HepG2, 72 h
Staphylococcus aureus [6] = assay: Antibacterial activity against Staphylococcus aureus CCM 3953 after 24 hrs; type: functional, organism-based
Candida tropicalis = assay: Antifungal activity against Candida tropicalis after 48 hrs; type: functional, organism-based
Pseudomonas aeruginosa [7] = assay: Antibacterial activity against multi-resistant Pseudomonas aeruginosa A/16575 after 24 hrs; type: functional, organism-based
Staphylococcus aureus [8] = assay: Antibacterial activity against methicillin-resistant Staphylococcus aureus MRSA 4591 after 24 hrs; type: functional, organism-based
K562 [9] = assay: Cytostatic activity against human K562 cells after 72 hrs by MTT assay; type: functional, cell-based; settings: K562, 72 h; summary of the method: as §2
BJ = assay: Cytostatic activity against human BJ cells after 72 hrs by MTT assay; type: ADME, cell-based; summary of the method: as §2
CCRF-CEM = assay: Cytostatic activity against human CCRF-CEM cells after 72 hrs by MTT assay; type: functional, cell-based; summary of the method: as §2
Candida albicans = assay: Antifungal activity against Candida albicans after 48 hrs; type: functional, organism-based
Enterococcus faecalis = assay: Antibacterial activity against Enterococcus faecalis CCM 4224 after 24 hrs; type: functional, organism-based
Hepatitis C virus = assay: Antiviral activity against Hepatitis C virus subtype 1b infected in human HuH7 cells; type: functional, organism-based, Hepacivirus hominis; settings: genotype 1b, Huh-7
MRC5 = assay: Cytostatic activity against human MRC5 cells after 72 hrs by MTT assay; type: ADME, cell-based; settings: MRC5, 72 h; summary of the method: as §2
Escherichia coli [10] = assay: Antibacterial activity against Escherichia coli CCM 3954 after 24 hrs; type: functional, organism-based
A549 = assay: Cytostatic activity against human A549 cells after 72 hrs by MTT assay; type: functional, cell-based; settings: A549, 72 h; summary of the method: as §2
Pichia kudriavzevii = assay: Antifungal activity against Candida crusei after 48 hrs; type: functional, organism-based
Candida parapsilosis = assay: Antifungal activity against Candida parapsilosis after 48 hrs; type: functional, organism-based
[11] = Cytostatic activity against human CEM-DNR-bulk cells after 72 hrs by MTT assay; type: functional, cell-based; summary of the method: as §2
Pseudomonas aeruginosa [12] = assay: Antibacterial activity against Pseudomonas aeruginosa CCM 3955 after 24 hrs; type: functional, organism-based
Escherichia coli [13] = assay: Antibacterial activity against multi-resistant Escherichia coli C/16702 after 24 hrs; type: functional, organism-based
HCT-116 [14] = assay: Cytostatic activity against human HCT116 cells after 72 hrs by MTT assay; type: functional, cell-based; settings: HCT-116, 72 h; summary of the method: as §2

Row | SMILES | Activity [1] | IC50 (HL-60) [µM] | IC50 (HCT-116 [2]) [µM] | CC50 [3] [µM] | IC50 [4] [µM] | IC50 (K562 [5]) [µM] | IC50 (HepG2) [µM] | Activity (Staphylococcus aureus [6]) | Activity (Candida tropicalis) | Activity (Pseudomonas aeruginosa [7]) | Activity (Staphylococcus aureus [8]) | IC50 (K562 [9]) [µM] | IC50 (BJ) [µM] | IC50 (CCRF-CEM) [µM] | Activity (Candida albicans) | Activity (Enterococcus faecalis) | EC50 (Hepatitis C virus) [µM] | IC50 (MRC5) [µM] | Activity (Escherichia coli [10]) | IC50 (A549) [µM] | further results
1 | COc1nc(N)nc2c1c(-c1cccs1)cn2[C@@H]1O[C@H](CO)[C@@H](O)[C@H]1O | inactive | > 20 | > 20 | > 44 | > 20 | > 20 | > 20 | inactive | inactive | inactive | inactive | > 20 | 99.9 | > 20 | inactive | inactive | 6.07 | > 100 | inactive | > 20 | Activity (Pichia kudriavzevii): inactive; Activity (Candida parapsilosis): inactive; IC50 [11]: > 20 µM; Activity (Pseudomonas aeruginosa [12]): inactive; Activity (Escherichia coli [13]): inactive; IC50 (HCT-116 [14]): > 20 µM
2 | COc1nc(N)nc2c1c(-c1ccsc1)cn2[C@@H]1O[C@H](CO)[C@@H](O)[C@H]1O | inactive | > 20 | > 20 | > 44 | > 20 | > 20 | > 20 | inactive | inactive | inactive | inactive | > 20 | > 100 | > 20 | inactive | inactive | 14.5 | > 100 | inactive | > 100 | Activity (Pichia kudriavzevii): inactive; Activity (Candida parapsilosis): inactive; IC50 [11]: > 20 µM; Activity (Pseudomonas aeruginosa [12]): inactive; Activity (Escherichia coli [13]): inactive; IC50 (HCT-116 [14]): > 20 µM
3 | COc1nc(N)nc2c1c(-c1ccoc1)cn2[C@@H]1O[C@H](CO)[C@@H](O)[C@H]1O | inactive | > 20 | > 20 | > 44 | > 20 | > 20 | > 20 | inactive | inactive | inactive | inactive | > 20 | > 100 | > 20 | inactive | inactive | 19.7 | > 100 | inactive | > 20 | Activity (Pichia kudriavzevii): inactive; Activity (Candida parapsilosis): inactive; IC50 [11]: > 20 µM; Activity (Pseudomonas aeruginosa [12]): inactive; Activity (Escherichia coli [13]): inactive; IC50 (HCT-116 [14]): > 20 µM
4 | Nc1nc2c(c(-c3cccs3)cn2[C@@H]2O[C@H](CO)[C@@H](O)[C@H]2O)c(=O)[nH]1 | inactive | > 20 | 19.8 | > 44 | > 20 | 16.8 | > 20 | inactive | inactive | inactive | inactive | > 20 | > 100 | > 20 | inactive | inactive | 18.8 | > 100 | inactive | > 20 | Activity (Pichia kudriavzevii): inactive; Activity (Candida parapsilosis): inactive; IC50 [11]: > 20 µM; Activity (Pseudomonas aeruginosa [12]): inactive; Activity (Escherichia coli [13]): inactive; IC50 (HCT-116 [14]): > 20 µM
5 | Nc1nc(N)c2c(-c3cccs3)cn([C@@H]3O[C@H](CO)[C@@H](O)[C@H]3O)c2n1 | inactive | > 20 | > 20 | > 44 | > 20 | > 20 | > 20 | inactive | inactive | inactive | inactive | > 20 | > 100 | > 20 | inactive | inactive | 10 | > 100 | inactive | > 20 | Activity (Pichia kudriavzevii): inactive; Activity (Candida parapsilosis): inactive; IC50 [11]: > 20 µM; Activity (Pseudomonas aeruginosa [12]): inactive; Activity (Escherichia coli [13]): inactive; IC50 (HCT-116 [14]): > 20 µM
6 | C#Cc1cn([C@@H]2O[C@H](CO)[C@@H](O)[C@H]2O)c2nc(C)nc(N)c12 | inactive | > 20 | > 20 | > 44 | > 20 | 3.29 | > 20 | inactive | inactive | inactive | inactive | > 20 | > 100 | > 20 | inactive | inactive | 8 | > 100 | inactive | > 20 | Activity (Pichia kudriavzevii): inactive; Activity (Candida parapsilosis): inactive; IC50 [11]: 12.6 µM; Activity (Pseudomonas aeruginosa [12]): inactive; Activity (Escherichia coli [13]): inactive; IC50 (HCT-116 [14]): > 20 µM
7 | Nc1nc(N)c2c(-c3ccco3)cn([C@@H]3O[C@H](CO)[C@@H](O)[C@H]3O)c2n1 | inactive | > 20 | > 20 | > 44 | > 20 | > 20 | > 20 | inactive | inactive | inactive | inactive | > 20 | > 100 | > 20 | inactive | inactive | 12.5 | > 100 | inactive | > 20 | Activity (Pichia kudriavzevii): inactive; Activity (Candida parapsilosis): inactive; IC50 [11]: > 20 µM; Activity (Pseudomonas aeruginosa [12]): inactive; Activity (Escherichia coli [13]): inactive; IC50 (HCT-116 [14]): > 20 µM
8 | COc1nc(N)nc2c1c(-c1ccco1)cn2[C@@H]1O[C@H](CO)[C@@H](O)[C@H]1O | inactive | > 20 | > 20 | > 44 | > 20 | > 20 | > 20 | inactive | inactive | inactive | inactive | > 20 | > 100 | > 20 | inactive | inactive | 2.44 | 89.7 | inactive | > 20 | Activity (Pichia kudriavzevii): inactive; Activity (Candida parapsilosis): inactive; IC50 [11]: > 20 µM; Activity (Pseudomonas aeruginosa [12]): inactive; Activity (Escherichia coli [13]): inactive; IC50 (HCT-116 [14]): > 20 µM
